In brackets after ≈: the same amount, converted by molar mass. Activity calls are given as the source filed them. The rule behind the calls is not given here.
Tests used:
Plasmodium falciparum [1] = experiment: Antimalarial activity against schizont stage of chloroquine-sensitive Plasmodium falciparum 3D7 assessed as reduction in parasitemia at 50 ug/ml after more than 40 hrs by Giemsa staining-based light microscopy; type: functional; set-up: scale not given: the % may be the effect or the level left
Outline: (§1)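 Ring stages (5% D-sorbitol synchronized) of 3D7 were grown in RPMI with 10% FBS, gentamycin and Fungizone at 37 °C under CO2. They were exposed in duplicate to compound (DMSO stock, 5 mg/mL) at 2, 10 and 50 μg/mL, with 3% cell suspension and 1% parasitized cells, for >40 h. Giemsa-stained thin smears were counted for schizonts. MIC is the lowest concentration giving 100% inhibition of schizont maturation.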

Plasmodium falciparum [2] = experiment: Antimalarial activity against schizont stage of chloroquine-sensitive Plasmodium falciparum 3D7 after more than 40 hrs by Giemsa staining-based light microscopic analysis; type: functional; conditions: 3D7, 40 h; outline: as §1
Plasmodium falciparum [3] = experiment: Antimalarial activity against Plasmodium falciparum; type: functional
Plasmodium falciparum [4] = experiment: Antimalarial activity against schizont stage of chloroquine-sensitive Plasmodium falciparum 3D7 assessed as reduction in parasitemia at 2 to 10 ug/ml after more than 40 hrs by Giemsa staining-based light microscopy; type: functional; set-up: scale not given: the % may be the effect or the level left; outline: as §1
Plasmodium falciparum [5] = experiment: Antimalarial activity against schizont stage of chloroquine-sensitive Plasmodium falciparum 3D7 assessed as reduction in parasitemia at 10 ug/ml after more than 40 hrs by Giemsa staining-based light microscopy; type: functional; set-up: scale not given: the % may be the effect or the level left; outline: as §1
Plasmodium falciparum [6] = experiment: Antimalarial activity against schizont stage of chloroquine-sensitive Plasmodium falciparum 3D7 after 72 hrs by SYBR Green I-based fluorescence assay; type: functional, organism-based; conditions: 3D7, 72 h
Outline: (§2)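 Parasites cultured in RPMI with 10% FBS, gentamycin and Fungizone (pH 7.2) at 37 °C in CO2. Compounds from DMSO stock (5 mg/mL). Seven 2-fold serial dilutions, duplicate wells. Cells added at 2% hematocrit, 0.8% parasitemia; uninfected-cell wells kept as background. After 72 h, lysis buffer with SYBR Green I, 1 h at 37 °C, fluorescence read. IC50 by logit regression of dose-response.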

Plasmodium falciparum [7] = experiment: Inhibition of Plasmodium falciparum recombinant Falcipain-3 using Z-LR-AMC as substrate at low concentration after 30 mins by microplate reader analysis
Plasmodium yoelii [8] = experiment: Antimalarial activity against chloroquine-resistant Plasmodium yoelii N-67 infected in Swiss mouse assessed as reduction in parasitemia at 50 mg/kg/day, ip administered for 3 days measured on day 4 relative to control; type: functional; set-up: scale not given: the % may be the effect or the level left; conditions: route intraperitoneal
Plasmodium yoelii [9] = experiment: Antimalarial activity against chloroquine-resistant Plasmodium yoelii N-67 infected in Swiss mouse assessed as mean survival time of host at 50 mg/kg/day, ip administered for 3 days (reference value: 9.20 +/- 0.44 days); type: functional; conditions: route intraperitoneal
Plasmodium falciparum [10] = experiment: Activation of Plasmodium falciparum recombinant Falcipain-3 using Z-LR-AMC as substrate at high concentration after 30 mins by microplate reader analysis
[11] = Inhibition of Plasmodium falciparum recombinant Falcipain-2 using Z-LR-AMC as substrate after 30 mins by microplate reader analysis
Plasmodium falciparum [12] = experiment: Antimalarial activity against chloroquine-resistant Plasmodium falciparum K1 after 72 hrs by SYBR Green I-based fluorescence assay; type: functional, organism-based; conditions: K1, 72 h; outline: as §2
[13] = Selectivity index, ratio of CC50 for african green monkey Vero C1008 cells to IC50 for Plasmodium falciparum 3D7; type: functional
Outline: (§3)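 SI = CC50 (Vero, 72 h MTT) / IC50. IC50 comes from a 72 h SYBR Green I fluorescence assay: seven 2-fold dilutions in duplicate, 2% cell suspension at 0.8% parasitemia, and Logit regression of the dose-response.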

[14] = Cytotoxicity against african green monkey Vero C1008 cells after 72 hrs by MTT assay; type: cell-based; conditions: chlorocebus sabaeus
Outline: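 Vero (C1008) cells were incubated with dilutions of compound for 72 h and read by MTT. CC50 was obtained by nonlinear regression.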

[15] = Selectivity index, ratio of CC50 for african green monkey Vero C1008 cells to IC50 for Plasmodium falciparum K1; type: functional; outline: as §3
Plasmodium falciparum [16] = experiment: Resistance ratio of IC5O for Plasmodium falciparum K1 to IC50 for Plasmodium falciparum 3D7; type: functional
Outline: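 Ratio of K1 IC50 to 3D7 IC50. Both come from the 72 h SYBR Green I fluorescence assay: seven 2-fold dilutions in duplicate, 0.8% parasitemia, IC50 by logit regression.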

MIC (Plasmodium falciparum [2]) [µM] | SMILES | Activity (Plasmodium falciparum [1]) [%] | further results
> 142 | CC1(C)C=Cc2c(ccc(C(=O)/C=C/c3ccc([N+](=O)[O-])cc3)c2O)O1 | <100 | 
 | CC(C)=CCC1=C/C(=C(O)\C=C\c2ccc(O)cc2)C(=O)C(CC=C(C)C)(CC=C(C)C)C1=O [MUNCHIWARIN] |  | MIC (Plasmodium falciparum [3]): 4.34 µM (≈ 2 µg/mL)
> 136 | COc1ccc(CCC(=O)c2ccc3c(c2O)C=CC(C)(C)O3)cc1OC | <100 | 
> 149 | COc1ccccc1/C=C/C(=O)c1ccc2c(c1O)C=CC(C)(C)O2 | <100 | 
> 19.3 | CC(C)CCC[C@H](C)CCC[C@H](C)CCCC1(C)CCc2cc(C(=O)/C=C/c3ccccn3)c(O)cc2O1 (stereo partly drawn) |  | Activity (Plasmodium falciparum [4]): <100%
> 149 | COc1ccc(/C=C/C(=O)c2ccc3c(c2O)C=CC(C)(C)O3)cc1 | <100 | 
> 26.6 | CC1(C)CCc2cc(C(=O)/C=C/c3ccc(Cl)c(Cl)c3)c(O)cc2O1 |  | Activity (Plasmodium falciparum [5]): <100%
> 111 | CC(C)=CCCC1(C)C=Cc2c(ccc(C(=O)/C=C/c3ccc(Br)cc3)c2O)O1 (stereo not drawn) | <100 | 
> 136 | CCOc1cc(/C=C/C(=O)c2ccc3c(c2O)C=CC(C)(C)O3)ccc1F | <100 | 
> 120 | CC(C)=CCCC1(C)C=Cc2c(ccc(C(=O)/C=C/c3ccc(N(C)C)cc3)c2O)O1 (stereo not drawn) | <100 | 
> 29.1 | CC1(C)CCc2cc(C(=O)/C=C/c3ccc(F)c(F)c3)c(O)cc2O1 |  | Activity (Plasmodium falciparum [5]): <100%
> 151 | CC1(C)C=Cc2c(ccc(C(=O)/C=C/c3ccc(C#N)cc3)c2O)O1 | <100 | 
> 28.2 | CC1(C)CCc2cc(C(=O)/C=C/c3cccc([N+](=O)[O-])c3)c(O)cc2O1 |  | Activity (Plasmodium falciparum [5]): <100%
> 19.3 | CC(C)CCC[C@H](C)CCC[C@H](C)CCCC1(C)CCc2cc(C(=O)/C=C/c3cccnc3)c(O)cc2O1 (stereo partly drawn) |  | Activity (Plasmodium falciparum [4]): <100%
> 113 | CC(C)=CCCC1(C)C=Cc2c(ccc(C(=O)/C=C/c3ccc(Cl)cc3Cl)c2O)O1 (stereo not drawn) | <100 | 
> 28.5 | CN(C)c1ccc(/C=C/C(=O)c2ccc3c(c2O)CCC(C)(C)O3)cc1 |  | Activity (Plasmodium falciparum [5]): <100%
> 124 | COc1ccc(/C=C/C(=O)c2ccc3c(c2O)C=CC(C)(CCC=C(C)C)O3)cc1 (stereo not drawn) | <100 | 
5.1 (≈ 2 µg/mL) | CC(C)=CCc1cc(C(=O)/C=C/c2ccc(O)cc2)c(O)c(CC=C(C)C)c1O [MEDICAGENIN] |  | MIC (Plasmodium falciparum [3]): 5.1 µM (≈ 2 µg/mL)
29.4 (≈ 10 µg/mL) | CC1(C)C=Cc2c(ccc(C(=O)CCc3ccc(O)c(O)c3)c2O)O1 |  | 
> 32.4 | CC1(C)CCc2cc(C(=O)/C=C/c3ccccn3)c(O)cc2O1 |  | Activity (Plasmodium falciparum [4]): <100%
27.5 (≈ 10 µg/mL) | CC(=O)Oc1ccc(/C=C/C(=O)c2ccc3c(c2O)C=CC(C)(C)O3)cc1 |  | 
137 (≈ 50.1 µg/mL) | COc1ccc(/C=C/C(=O)c2ccc3c(c2O)C=CC(C)(C)O3)cc1OC |  | 

SMILES | MIC (Plasmodium falciparum [2]) [µM] | Activity (Plasmodium falciparum [1]) [%] | further results
CC(C)=CCCC1(C)C=Cc2ccc(O)c(C(=O)/C=C/c3cc(C=O)ccc3O)c2O1 (stereo not drawn) | 0.31 (≈ 0.13 µg/mL) |  | IC50 (Plasmodium falciparum [6]): 87.5 nM; inhibition (Plasmodium falciparum [7]): inactive; Activity (Plasmodium yoelii [8]): 87%; MST (Plasmodium yoelii [9]): 18.4 days; Activity (Plasmodium falciparum [10]): Active; IC50 [11]: 4600 nM; IC50 (Plasmodium falciparum [12]): > 1200 nM; Ratio CC50/IC50 [13]: 1173; CC50 at 72 h [14]: 103000 nM
CC(C)=CCCC1(C)C=Cc2c(O)c(C(=O)/C=C/c3cc(C=O)ccc3O)cc(CC=C(C)C)c2O1 (stereo not drawn) | 0.25 (≈ 0.122 µg/mL) |  | Ratio CC50/IC50 [15]: 242; IC50 (Plasmodium falciparum [6]): 73.2 nM; Activity (Plasmodium yoelii [8]): 71%; MST (Plasmodium yoelii [9]): 12.6 days; IC50 (Plasmodium falciparum [12]): 366 nM; Ratio CC50/IC50 [13]: 1210; Ratio IC50 (Plasmodium falciparum [16]): 5; CC50 at 72 h [14]: 88600 nM
CC(C)=CCCC1(C)C=Cc2ccc(O)c(C(=O)/C=C/c3ccc(O)c(C=O)c3)c2O1 (stereo not drawn) | 0.39 (≈ 0.163 µg/mL) |  | Ratio CC50/IC50 [15]: 376; IC50 (Plasmodium falciparum [6]): 94.7 nM; Activity (Plasmodium yoelii [8]): 88%; MST (Plasmodium yoelii [9]): 16.75 days; IC50 (Plasmodium falciparum [12]): 84.2 nM; Ratio CC50/IC50 [13]: 334; Ratio IC50 (Plasmodium falciparum [16]): 0.9; CC50 at 72 h [14]: 31700 nM

Source: ChEMBL document CHEMBL2331228, “Synthesis and insight into the structure-activity relationships of chalcones as antimalarial agents” (J Med Chem, 2013)
